ChEMBL document CHEMBL4330096, “Discovery of potent and selective 5-azaindazole inhibitors of leucine-rich repeat kinase 2 (LRRK2) - Part 1” (Bioorg Med Chem Lett, 2019)

What was measured:
[1] = Ratio of drug level in mouse brain to plasma; details: read-out: BPR
In short: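 Mice; ratio based on total (not unbound) compound concentrations in brain versus plasma.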

[2] = Lipophilicity, log D of the compound at pH 7.4; format: physicochemical; details: buffer
[3] = target: Calcium/calmodulin-dependent protein kinase kinase 2 (Homo sapiens) (UniProt Q96RR4); experiment: Inhibition of CAMKKb (unknown origin) at 1 uM relative to control
In short: (§1)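 Single-point screen of each compound against a panel of 59 protein kinases, at 1 or 10 μM. The panel data are also summarised as a rescaled geometric mean selectivity score.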

[4] = target: Tyrosine-protein kinase Yes (Homo sapiens) (UniProt P07947); experiment: Inhibition of YES1 (unknown origin) at 1 uM relative to control
Tyrosine-protein kinase Yes (Homo sapiens), sequence (P07947 2-543 limits assumed): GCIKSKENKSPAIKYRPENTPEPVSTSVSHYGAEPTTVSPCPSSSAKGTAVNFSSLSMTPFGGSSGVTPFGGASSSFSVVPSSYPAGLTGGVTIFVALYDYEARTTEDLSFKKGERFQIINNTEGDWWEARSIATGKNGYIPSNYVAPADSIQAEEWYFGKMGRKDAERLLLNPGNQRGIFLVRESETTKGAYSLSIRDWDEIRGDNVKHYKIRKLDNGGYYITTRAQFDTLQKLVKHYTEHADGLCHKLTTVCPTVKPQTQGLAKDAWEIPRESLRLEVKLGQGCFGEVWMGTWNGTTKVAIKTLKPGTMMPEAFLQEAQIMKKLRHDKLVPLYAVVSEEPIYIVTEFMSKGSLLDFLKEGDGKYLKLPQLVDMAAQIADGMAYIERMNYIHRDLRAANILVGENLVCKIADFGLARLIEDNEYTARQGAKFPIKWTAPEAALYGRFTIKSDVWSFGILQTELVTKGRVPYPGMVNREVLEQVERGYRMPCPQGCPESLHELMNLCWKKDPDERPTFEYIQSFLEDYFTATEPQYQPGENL
In short: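 Single-concentration screen across a panel of 59 protein kinases, with each compound tested at one fixed concentration. The read-out is residual kinase activity relative to control. Panel results are also condensed into a rescaled geometric mean (RGM) selectivity score.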

[5] = target: T1, Serine/threonine-protein kinase D1 (Homo sapiens) (UniProt Q15139); experiment: Inhibition of PKD1 (unknown origin) at 1 uM relative to control
T1 sequence (whole entry): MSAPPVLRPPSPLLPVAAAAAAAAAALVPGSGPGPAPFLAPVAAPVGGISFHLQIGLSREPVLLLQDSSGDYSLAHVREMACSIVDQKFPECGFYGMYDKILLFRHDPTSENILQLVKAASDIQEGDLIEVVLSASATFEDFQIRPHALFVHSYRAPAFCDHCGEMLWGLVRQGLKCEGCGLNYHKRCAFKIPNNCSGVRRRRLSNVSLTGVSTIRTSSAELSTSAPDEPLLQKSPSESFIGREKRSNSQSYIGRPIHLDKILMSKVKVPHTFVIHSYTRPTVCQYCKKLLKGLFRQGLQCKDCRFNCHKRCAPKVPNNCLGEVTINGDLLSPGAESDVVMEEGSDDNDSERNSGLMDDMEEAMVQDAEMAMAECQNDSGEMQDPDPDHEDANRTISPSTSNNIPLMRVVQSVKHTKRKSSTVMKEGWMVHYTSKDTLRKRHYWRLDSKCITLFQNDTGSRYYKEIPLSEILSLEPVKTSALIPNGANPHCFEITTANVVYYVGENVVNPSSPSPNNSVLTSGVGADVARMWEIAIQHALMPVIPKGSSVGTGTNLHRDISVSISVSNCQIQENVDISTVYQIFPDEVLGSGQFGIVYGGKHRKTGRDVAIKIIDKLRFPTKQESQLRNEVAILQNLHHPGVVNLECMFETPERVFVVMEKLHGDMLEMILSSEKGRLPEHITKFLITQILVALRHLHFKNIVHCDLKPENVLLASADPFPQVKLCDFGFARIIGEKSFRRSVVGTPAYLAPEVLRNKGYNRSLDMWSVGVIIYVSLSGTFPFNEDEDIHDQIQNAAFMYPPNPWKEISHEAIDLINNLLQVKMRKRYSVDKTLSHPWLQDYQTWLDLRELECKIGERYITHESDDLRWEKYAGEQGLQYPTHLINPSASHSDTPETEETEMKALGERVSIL
In short: (§2)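 Single-concentration screen of each compound against a 59-protein-kinase panel, run at 10 µM or 1 µM. Activity relative to control is shown as a heat map across the panel.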

[6] = target: Calcium/calmodulin-dependent protein kinase type 1 (Homo sapiens) (UniProt Q14012); experiment: Inhibition of CAMK1 (unknown origin) at 1 uM relative to control; in short: as §1
Calcium/calmodulin-dependent protein kinase type 1 (Homo sapiens), sequence (Q14012 whole entry, looked up): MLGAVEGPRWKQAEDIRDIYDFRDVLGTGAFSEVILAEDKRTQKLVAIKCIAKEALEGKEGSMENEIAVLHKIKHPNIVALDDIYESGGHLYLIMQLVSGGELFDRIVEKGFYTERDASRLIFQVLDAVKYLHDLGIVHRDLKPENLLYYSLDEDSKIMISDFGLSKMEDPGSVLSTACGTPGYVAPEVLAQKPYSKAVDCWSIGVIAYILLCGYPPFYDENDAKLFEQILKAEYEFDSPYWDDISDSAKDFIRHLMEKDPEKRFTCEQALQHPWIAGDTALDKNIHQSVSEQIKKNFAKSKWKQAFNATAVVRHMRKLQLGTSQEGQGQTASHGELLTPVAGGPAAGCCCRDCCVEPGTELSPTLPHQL

[7] = target: Glycogen synthase kinase-3 beta (Homo sapiens) (UniProt P49841); experiment: Inhibition of GSK3b (unknown origin) at 1 uM relative to control; in short: as §1
Glycogen synthase kinase-3 beta (Homo sapiens), sequence (P49841 whole entry, looked up): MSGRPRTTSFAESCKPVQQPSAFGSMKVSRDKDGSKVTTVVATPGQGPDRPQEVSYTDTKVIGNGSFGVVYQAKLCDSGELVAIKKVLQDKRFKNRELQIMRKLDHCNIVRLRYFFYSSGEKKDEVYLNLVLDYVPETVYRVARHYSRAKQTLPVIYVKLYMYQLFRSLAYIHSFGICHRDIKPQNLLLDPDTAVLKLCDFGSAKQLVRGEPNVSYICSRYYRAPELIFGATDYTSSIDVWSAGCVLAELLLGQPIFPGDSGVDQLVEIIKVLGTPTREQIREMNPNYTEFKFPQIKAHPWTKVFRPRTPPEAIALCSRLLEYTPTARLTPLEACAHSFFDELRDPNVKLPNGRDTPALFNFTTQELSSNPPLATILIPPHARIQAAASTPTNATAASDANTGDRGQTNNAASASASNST

[8] = target: Serine/threonine-protein kinase N2 (Homo sapiens) (UniProt Q16513); experiment: Inhibition of PRK2 (unknown origin) at 1 uM relative to control; in short: as §2
Serine/threonine-protein kinase N2 (Homo sapiens), sequence (Q16513 whole entry, looked up): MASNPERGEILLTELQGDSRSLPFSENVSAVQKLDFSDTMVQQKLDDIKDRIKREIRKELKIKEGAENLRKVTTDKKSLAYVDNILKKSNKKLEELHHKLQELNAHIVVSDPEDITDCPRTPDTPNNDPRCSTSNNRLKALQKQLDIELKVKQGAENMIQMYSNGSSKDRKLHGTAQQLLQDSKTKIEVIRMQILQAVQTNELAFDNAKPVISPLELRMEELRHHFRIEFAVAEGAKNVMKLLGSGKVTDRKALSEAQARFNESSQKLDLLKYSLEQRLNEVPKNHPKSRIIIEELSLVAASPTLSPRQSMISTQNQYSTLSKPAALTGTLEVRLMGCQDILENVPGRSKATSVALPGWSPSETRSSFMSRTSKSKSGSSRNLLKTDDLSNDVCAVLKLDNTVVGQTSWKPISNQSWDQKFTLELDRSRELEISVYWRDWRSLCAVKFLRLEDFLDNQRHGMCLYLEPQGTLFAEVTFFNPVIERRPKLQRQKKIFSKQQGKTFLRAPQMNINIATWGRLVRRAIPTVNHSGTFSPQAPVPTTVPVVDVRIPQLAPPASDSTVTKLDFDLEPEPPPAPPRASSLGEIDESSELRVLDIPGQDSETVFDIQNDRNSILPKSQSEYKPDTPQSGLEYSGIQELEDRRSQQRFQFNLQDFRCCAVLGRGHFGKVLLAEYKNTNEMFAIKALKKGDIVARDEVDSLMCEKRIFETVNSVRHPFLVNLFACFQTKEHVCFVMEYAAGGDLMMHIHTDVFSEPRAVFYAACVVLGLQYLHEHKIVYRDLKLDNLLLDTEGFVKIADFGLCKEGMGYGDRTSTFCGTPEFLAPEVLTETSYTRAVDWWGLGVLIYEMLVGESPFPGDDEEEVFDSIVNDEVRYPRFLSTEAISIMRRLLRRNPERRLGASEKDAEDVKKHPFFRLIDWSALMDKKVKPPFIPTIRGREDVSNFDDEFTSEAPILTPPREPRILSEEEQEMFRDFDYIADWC

[9] = target: Mitogen-activated protein kinase 1 (Homo sapiens) (UniProt P28482); experiment: Inhibition of ERK2 (unknown origin) at 1 uM relative to control; in short: as §1
Mitogen-activated protein kinase 1 (Homo sapiens), sequence (P28482 whole entry): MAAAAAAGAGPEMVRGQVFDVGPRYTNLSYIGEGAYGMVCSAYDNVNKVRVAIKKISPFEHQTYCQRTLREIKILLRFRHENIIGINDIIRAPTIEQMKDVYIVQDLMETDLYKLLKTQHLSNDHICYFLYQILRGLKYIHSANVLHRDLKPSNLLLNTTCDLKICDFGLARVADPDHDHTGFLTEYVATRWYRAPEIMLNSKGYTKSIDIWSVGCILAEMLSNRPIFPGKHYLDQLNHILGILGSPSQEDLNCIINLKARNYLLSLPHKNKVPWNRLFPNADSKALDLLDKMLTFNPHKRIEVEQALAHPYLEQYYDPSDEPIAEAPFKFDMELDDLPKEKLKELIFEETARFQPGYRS

[10] = target: Rho-associated protein kinase 2 (Homo sapiens) (UniProt O75116); experiment: Inhibition of ROCK2 (unknown origin) at 1 uM relative to control; in short: as §2
Rho-associated protein kinase 2 (Homo sapiens), sequence (O75116 whole entry, looked up): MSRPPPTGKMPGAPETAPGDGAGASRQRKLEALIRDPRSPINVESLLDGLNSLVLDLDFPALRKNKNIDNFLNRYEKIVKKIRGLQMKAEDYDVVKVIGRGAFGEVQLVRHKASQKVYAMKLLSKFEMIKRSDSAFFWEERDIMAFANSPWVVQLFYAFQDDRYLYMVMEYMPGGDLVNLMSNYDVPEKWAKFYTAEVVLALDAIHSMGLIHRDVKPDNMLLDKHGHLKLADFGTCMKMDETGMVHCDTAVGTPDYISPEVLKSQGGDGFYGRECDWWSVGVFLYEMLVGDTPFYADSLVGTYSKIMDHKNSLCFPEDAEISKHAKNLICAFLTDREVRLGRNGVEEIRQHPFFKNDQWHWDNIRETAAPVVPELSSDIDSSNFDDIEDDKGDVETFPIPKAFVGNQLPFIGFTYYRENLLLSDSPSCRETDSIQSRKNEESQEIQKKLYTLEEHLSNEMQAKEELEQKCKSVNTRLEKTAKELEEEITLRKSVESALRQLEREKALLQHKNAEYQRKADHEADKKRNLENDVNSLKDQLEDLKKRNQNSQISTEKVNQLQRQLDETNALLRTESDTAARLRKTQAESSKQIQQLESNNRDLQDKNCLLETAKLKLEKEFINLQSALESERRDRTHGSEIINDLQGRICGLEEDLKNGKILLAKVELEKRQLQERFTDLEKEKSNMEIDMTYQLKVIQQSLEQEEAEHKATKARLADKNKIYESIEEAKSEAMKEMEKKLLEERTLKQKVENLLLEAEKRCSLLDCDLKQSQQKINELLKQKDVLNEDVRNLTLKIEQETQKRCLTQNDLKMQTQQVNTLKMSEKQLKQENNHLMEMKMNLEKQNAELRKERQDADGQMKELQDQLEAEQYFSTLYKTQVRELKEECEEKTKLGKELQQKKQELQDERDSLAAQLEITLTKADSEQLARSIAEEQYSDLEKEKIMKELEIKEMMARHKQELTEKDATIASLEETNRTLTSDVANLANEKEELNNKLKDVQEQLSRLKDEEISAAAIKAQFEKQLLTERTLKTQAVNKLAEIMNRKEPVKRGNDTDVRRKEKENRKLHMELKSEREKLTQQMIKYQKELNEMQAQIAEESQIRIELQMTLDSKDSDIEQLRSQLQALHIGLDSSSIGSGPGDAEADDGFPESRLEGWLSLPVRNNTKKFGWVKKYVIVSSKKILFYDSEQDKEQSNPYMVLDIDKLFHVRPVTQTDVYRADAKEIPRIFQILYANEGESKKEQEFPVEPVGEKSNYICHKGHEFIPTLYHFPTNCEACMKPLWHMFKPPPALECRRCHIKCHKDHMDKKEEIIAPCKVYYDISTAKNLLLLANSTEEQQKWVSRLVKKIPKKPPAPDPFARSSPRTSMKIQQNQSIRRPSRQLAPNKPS

[11] = target: Serine/threonine-protein kinase PLK1 (Homo sapiens) (UniProt P53350); experiment: Inhibition of PLK1 (unknown origin) at 1 uM relative to control; in short: as §2
Serine/threonine-protein kinase PLK1 (Homo sapiens), sequence (P53350 whole entry): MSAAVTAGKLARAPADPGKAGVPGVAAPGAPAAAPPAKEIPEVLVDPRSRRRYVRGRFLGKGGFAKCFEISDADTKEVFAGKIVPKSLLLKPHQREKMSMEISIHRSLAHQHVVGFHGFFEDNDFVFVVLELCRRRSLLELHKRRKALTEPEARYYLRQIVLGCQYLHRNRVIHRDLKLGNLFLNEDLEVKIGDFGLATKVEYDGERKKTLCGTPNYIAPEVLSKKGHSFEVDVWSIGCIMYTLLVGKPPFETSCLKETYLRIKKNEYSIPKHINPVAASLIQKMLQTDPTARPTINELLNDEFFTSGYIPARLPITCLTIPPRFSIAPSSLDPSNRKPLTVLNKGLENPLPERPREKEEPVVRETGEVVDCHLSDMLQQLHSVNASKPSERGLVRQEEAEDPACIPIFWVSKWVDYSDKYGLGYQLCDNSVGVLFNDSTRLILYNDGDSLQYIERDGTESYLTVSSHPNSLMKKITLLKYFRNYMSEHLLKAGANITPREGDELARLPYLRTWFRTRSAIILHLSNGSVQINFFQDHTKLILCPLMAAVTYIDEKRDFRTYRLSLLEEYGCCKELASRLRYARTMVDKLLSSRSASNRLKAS

Structure (SMILES) | Kp [1] | logD [2] | inhibition [3] [%] | inhibition [4] [%] | inhibition [5] [%] | inhibition [6] [%] | inhibition [7] [%] | inhibition [8] [%] | inhibition [9] [%] | inhibition [10] [%] | inhibition [11] [%]
Cc1n[nH]c2ccnc(NC3CCCCC3)c12 | 4 |  |  |  |  |  |  |  |  |  | 
Cc1n[nH]c2ccnc(OC3CCCCC3)c12 |  | > 4 |  |  |  |  |  |  |  |  | 
CC(C)n1cc(-c2n[nH]c3ccnc(OC4CCOCC4)c23)cn1 |  |  | 1 | 0 | 41 | 36 | 90 | 24 | 49 | 28 | 0
c1cc(-c2n[nH]c3ccnc(OC4CCOCC4)c23)cc(N2CCOCC2)n1 |  |  | 0 | 9 | 7 | 7 | 36 | 0 | 51 | 0 | 0
